Assay results of several laboratories.
Each line is one published result; the experiments were not run side by side. ≈ marks a conversion by molar mass, not a printed value.

CSc1ccc(/C=C/c2cc(/C=C3\Sc4ccccc4N3CCCN3CCCC3)c3ccccc3[n+]2C)cc1.[I-] — MIC (Acinetobacter baumannii; microbial growth, broth dilution; ATCC19606; drug-resistant strain): 64 µg/mL
CC1CCCC2(C1)SCC(=O)N2NC(=O)c1[nH]c2ccc(Cl)cc2c1-c1ccccc1 (stereo not shown) — EC50 (Enterovirus B; viral replication, inhibitor; Vero, B4): > 100 µM
COC(=O)c1cc(-c2cccc(NC(=O)Nc3cc(Cl)ccc3Cl)c2)on1 — MIC (Acinetobacter baumannii; microbial growth, broth dilution; BAA1605): > 64 µg/mL
C=C[C@@H]1C[C@]1(NC(=O)[C@@H]1C[C@@H]2CN1C(=O)[C@H](C(C)(C)C)NC(=O)O[C@@H]1C[C@H]1CCCCCc1nc3ccc(OC)cc3nc1O2)C(=O)NS(=O)(=O)C1CC1 — IC50 (Hepatitis C virus; viral replication, inhibitor, luciferase; Huh-7, GETYPE1B; 96 h, replicon): 0.0466 µM
COC(=O)c1cc(-c2cccc(NC(=O)Nc3cc(OC)ccc3OC)c2)on1 — MIC (Acinetobacter baumannii; microbial growth, broth dilution; BAA1605): > 64 µg/mL
C[n+]1c(/C=C/c2c[nH]c3ccccc23)cc(/C=C2\Sc3ccccc3N2CCCN2CCOCC2)c2ccccc21.[I-] — MIC (Acinetobacter baumannii; microbial growth, broth dilution; ATCC19606; drug-resistant strain): > 64 µg/mL
CCCC1CCC2(CC1)SC(C)C(=O)N2NC(=O)c1[nH]c2ccc(Cl)cc2c1-c1ccccc1 (stereo not shown) — EC50 (Enterovirus B; viral replication, inhibitor; Vero, B4): > 100 µM
C=C1CC[C@H](O)C/C1=C/C=C1\CCC[C@]2(C)[C@@H]([C@H](C)/C=C/[C@H](C)C(C)C)CC[C@@H]12 — EC50 (Hepatitis C virus; viral replication, inhibitor, luciferase; GETYPE2A; 72 h, replicon): 14.2 µM
NC(=O)c1ncn([C@@H]2O[C@H](CO)[C@@H](O)[C@H]2O)n1 — EC50 (Enterovirus B; viral replication, inhibitor; Vero, B4): > 250 µM
CC(C)(CO)C(=O)SCCOP(=O)(NCc1ccccc1)OC[C@H]1O[C@@H](n2cnc3c(=O)[nH]c(N)nc32)[C@](C)(O)[C@@H]1O (mixture of isomers) — EC90 (Hepatitis C virus; viral replication, inhibitor; Huh-7, GETYPE1; replicon): 0.9 µM
COC(=O)c1cc(-c2cccc(NC(=O)Nc3cccc(Cl)c3Cl)c2)on1 — MIC (Acinetobacter baumannii; microbial growth, broth dilution; BAA1605): > 64 µg/mL
CCC1CCC2(CC1)SC(C)C(=O)N2NC(=O)c1[nH]c2ccc(Cl)cc2c1-c1ccccc1 (stereo not shown) — EC50 (Enterovirus B; viral replication, inhibitor; Vero, B4): > 100 µM
COc1cccc(OC)c1C(=O)N[C@@H]1C(=O)N2[C@@H]1SC(C)(C)[C@@H]2C(=O)O — MIC (Acinetobacter baumannii; microbial growth, broth dilution; ATCC19606; drug-resistant strain): > 256 µg/mL
CC(C)(C)C1CCC2(CC1)SCC(=O)N2NC(=O)c1[nH]c2ccc(Cl)cc2c1-c1ccccc1 (stereo not shown) — EC50 (Enterovirus B; viral replication, inhibitor; Vero, B4): > 100 µM
COC(=O)c1cc(-c2cccc(NC(=O)Nc3cccc(F)c3)c2)on1 — MIC (Acinetobacter baumannii; microbial growth, broth dilution; BAA1605): > 64 µg/mL
COc1nc(N)nc2c1ncn2[C@@H]1O[C@H](COP(=O)(N[C@@H](C)C(=O)OCC(C)(C)C)Oc2cccc3ccccc23)[C@@H](O)[C@@]1(C)O (stereo partly shown) — EC90 (Hepatitis C virus; viral replication, inhibitor; GETYPE2A; 96 h, replicon): 0.0128 µM
CCC1CCC2(CC1)SCC(=O)N2NC(=O)c1[nH]c2ccc(Cl)cc2c1-c1ccccc1 (stereo not shown) — EC50 (Enterovirus B; viral replication, inhibitor; Vero, B4): > 100 µM
C[n+]1c(/C=C/c2ccc(O)cc2)cc(/C=C2\Sc3ccccc3N2CCCN2CCOCC2)c2ccccc21.[I-] — MIC (Acinetobacter baumannii; microbial growth, broth dilution; ATCC19606; drug-resistant strain): > 64 µg/mL
C=C1/C(=C\C=C2/CCC[C@]3(C)[C@@H]([C@H](C)CCCC(C)(C)O)CC[C@@H]23)C[C@@H](O)C[C@@H]1O — EC50 (Hepatitis C virus; viral replication, inhibitor, luciferase; GETYPE2A; 5 days, replicon): 4.71 µM
COC(=O)c1cc(-c2cccc(NC(=O)Nc3ccccc3)c2)on1 — MIC (Acinetobacter baumannii; microbial growth, broth dilution; BAA1605): > 64 µg/mL
O=C(NN1C(=O)CSC12CCC(c1ccccc1)CC2)c1[nH]c2ccc(Cl)cc2c1-c1ccccc1 (stereo not shown) — EC50 (Enterovirus B; viral replication, inhibitor; Vero, B4): > 100 µM
COC(=O)c1cc(-c2cccc(NC(=O)Nc3ccc(F)cc3)c2)on1 — MIC (Acinetobacter baumannii; microbial growth, broth dilution; BAA1605): > 64 µg/mL
Cc1c(NN=C(C#N)C2=NC(=O)CS2)c(=O)n(-c2ccccc2)n1C — MBC (Acinetobacter baumannii; microbial killing, broth dilution): 0.25 µg/mL (≈ 0.705 µM)
C=C1CC[C@H](O)C/C1=C/C=C1\CCC[C@]2(C)[C@@H]([C@H](C)CCCC(C)C)CC[C@@H]12 — EC50 (Hepatitis C virus; viral replication, inhibitor, luciferase; GETYPE2A; 5 days, replicon): 8.45 µM
O=C(Nc1cccc(-c2cc(C(=O)O)no2)c1)Nc1ccc(Cl)c(Cl)c1 — MIC (Acinetobacter baumannii; microbial growth, broth dilution; BAA1605): > 64 µg/mL
CC1SC2(CCC(c3ccccc3)CC2)N(NC(=O)c2[nH]c3ccc(Cl)cc3c2-c2ccccc2)C1=O (stereo not shown) — EC50 (Enterovirus B; viral replication, inhibitor; Vero, B4): > 100 µM
COC(=O)c1cc(-c2cccc(NC(=S)Nc3ccc(F)cc3)c2)on1 — MIC (Acinetobacter baumannii; microbial growth, broth dilution; BAA1605): > 64 µg/mL
COC(=O)N[C@H](C(=O)N1CCC[C@H]1c1ncc(-c2ccc(-c3cnc([C@@H]4CCCN4C(=O)[C@@H](NC(=O)OC)C(C)C)[nH]3)cc2)[nH]1)C(C)C — EC90 (Hepatitis C virus; viral replication, inhibitor; Huh-7, GETYPE1B; replicon): > 0.001 µM
